Structures are written as SMILES.

The target in test [1] is T1, B-cell receptor CD22 (Mus musculus, UniProt P35329).
T1 sequence (P35329 whole entry): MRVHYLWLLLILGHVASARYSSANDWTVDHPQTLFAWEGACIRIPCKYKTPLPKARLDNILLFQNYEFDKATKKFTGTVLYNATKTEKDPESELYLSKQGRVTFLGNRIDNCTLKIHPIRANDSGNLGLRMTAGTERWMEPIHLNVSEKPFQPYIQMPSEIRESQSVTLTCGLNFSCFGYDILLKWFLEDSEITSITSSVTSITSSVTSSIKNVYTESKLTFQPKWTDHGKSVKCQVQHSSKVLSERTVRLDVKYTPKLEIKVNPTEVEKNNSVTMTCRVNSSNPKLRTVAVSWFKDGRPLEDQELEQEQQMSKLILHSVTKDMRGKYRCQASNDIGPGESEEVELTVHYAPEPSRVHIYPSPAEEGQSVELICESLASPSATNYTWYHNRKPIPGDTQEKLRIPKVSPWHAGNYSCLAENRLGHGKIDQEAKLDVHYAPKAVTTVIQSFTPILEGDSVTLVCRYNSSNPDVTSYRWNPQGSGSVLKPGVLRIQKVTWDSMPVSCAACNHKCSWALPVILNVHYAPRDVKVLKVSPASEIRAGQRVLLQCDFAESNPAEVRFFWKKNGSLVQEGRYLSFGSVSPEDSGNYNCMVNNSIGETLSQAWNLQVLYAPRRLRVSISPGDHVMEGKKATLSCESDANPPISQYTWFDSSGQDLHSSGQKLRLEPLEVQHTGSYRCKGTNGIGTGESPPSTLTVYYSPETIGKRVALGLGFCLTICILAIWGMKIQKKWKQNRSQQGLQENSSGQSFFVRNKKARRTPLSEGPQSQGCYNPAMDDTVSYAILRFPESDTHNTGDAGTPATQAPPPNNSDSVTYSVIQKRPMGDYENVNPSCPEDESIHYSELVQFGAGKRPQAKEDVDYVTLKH
Briefly: Antagonist activity at mouse CD22 after 1 hr by competitive ELISA. Format: functional. The method, boiled down: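 Competition ELISA. Wells coated overnight with streptavidin (40 μg/mL in 50 mM NaHCO3, pH 8.5), then loaded 1 h with biotinylated sialoside probe (4 μg/mL in PBS) and blocked 3 h with 0.5% BSA/PBS. Graded inhibitor concentrations were incubated 1 h with 0.5 μg CD22Fc. After PBS/0.05% Tween 20 washes, bound Fc was detected with alkaline phosphatase anti-human IgG Fc. Triplicates, mean ± SD.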
A general note: An ELISA detects its analyte on a solid surface through an enzyme-linked reagent.

For test [2], the target named is T2, B-cell receptor CD22 (Mus musculus) (UniProt P35329).
T2 sequence (whole entry): T1 sequence (P35329 whole entry)
In words: Ratio of IC50 for 9-(4'-hydroxy-4-biphenyl)acetamido-9-deoxy-Neu5Gca2-6GalOMP to IC50 for compound at mouse CD22. The essentials:
(§1)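 Relative inhibitory potency (rIP) = IC50 of the 9-biphenylacetamido Neu5Gcα2-6GalOMP reference divided by IC50 of the test sialoside, each IC50 taken from the competition ELISA for the respective CD22 species. Values above 1.0 mean tighter binding than the reference.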

Test [3] has as its target T3, Myelin-associated glycoprotein (Homo sapiens, UniProt P20916).
T3 sequence (P20916 whole entry): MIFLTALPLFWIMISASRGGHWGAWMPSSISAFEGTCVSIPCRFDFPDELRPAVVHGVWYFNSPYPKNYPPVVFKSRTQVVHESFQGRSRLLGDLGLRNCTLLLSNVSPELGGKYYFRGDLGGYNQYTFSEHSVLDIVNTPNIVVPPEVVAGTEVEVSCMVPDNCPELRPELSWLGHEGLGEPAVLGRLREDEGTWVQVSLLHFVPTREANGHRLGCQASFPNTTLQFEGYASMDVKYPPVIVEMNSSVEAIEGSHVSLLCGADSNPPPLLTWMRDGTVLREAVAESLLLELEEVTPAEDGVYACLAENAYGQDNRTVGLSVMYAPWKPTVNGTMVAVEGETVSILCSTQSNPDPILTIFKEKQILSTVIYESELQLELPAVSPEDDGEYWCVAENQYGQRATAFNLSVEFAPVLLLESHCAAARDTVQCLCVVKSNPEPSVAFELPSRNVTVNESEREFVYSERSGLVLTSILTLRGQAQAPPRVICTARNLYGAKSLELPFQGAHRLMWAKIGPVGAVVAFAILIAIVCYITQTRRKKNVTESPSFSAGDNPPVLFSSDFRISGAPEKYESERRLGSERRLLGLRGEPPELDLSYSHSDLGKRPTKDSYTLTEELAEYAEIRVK
In words: Inhibition of human MAG after 30 min by competitive ELISA.

The species entered for the next test is Homo sapiens. Briefly: Selectivity ratio of IC50 for human MAG to IC50 for human CD22.
Test [4] concerns the target T4, B-cell receptor CD22 (Homo sapiens, UniProt P20273).
T4 sequence (P20273 whole entry): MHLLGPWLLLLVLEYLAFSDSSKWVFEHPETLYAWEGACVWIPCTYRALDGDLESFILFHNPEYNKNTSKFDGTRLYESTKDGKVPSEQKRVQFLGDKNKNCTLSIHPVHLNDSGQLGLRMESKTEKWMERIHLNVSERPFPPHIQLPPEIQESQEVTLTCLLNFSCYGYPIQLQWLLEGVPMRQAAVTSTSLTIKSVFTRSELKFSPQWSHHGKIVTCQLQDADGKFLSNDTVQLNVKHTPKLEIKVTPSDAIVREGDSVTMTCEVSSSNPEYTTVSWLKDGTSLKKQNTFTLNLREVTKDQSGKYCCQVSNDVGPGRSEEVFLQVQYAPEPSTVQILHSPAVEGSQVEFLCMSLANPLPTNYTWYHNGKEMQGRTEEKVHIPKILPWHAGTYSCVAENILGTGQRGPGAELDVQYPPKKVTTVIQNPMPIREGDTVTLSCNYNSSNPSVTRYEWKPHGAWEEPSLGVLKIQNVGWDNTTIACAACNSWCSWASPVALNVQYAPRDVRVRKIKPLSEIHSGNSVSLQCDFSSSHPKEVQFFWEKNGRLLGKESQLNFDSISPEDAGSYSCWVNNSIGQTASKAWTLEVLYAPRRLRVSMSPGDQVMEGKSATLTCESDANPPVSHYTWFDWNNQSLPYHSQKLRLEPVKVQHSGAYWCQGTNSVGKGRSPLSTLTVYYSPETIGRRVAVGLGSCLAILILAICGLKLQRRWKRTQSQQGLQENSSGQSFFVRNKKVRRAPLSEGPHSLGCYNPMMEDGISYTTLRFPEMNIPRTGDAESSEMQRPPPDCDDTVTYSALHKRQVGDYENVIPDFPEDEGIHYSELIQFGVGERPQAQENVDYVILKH
Briefly: Antagonist activity at human CD22 after 1 hr by competitive ELISA. The format is functional. The essentials: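 Neutravidin-precoated plates (1 μg/well, overnight, 4°C) were blocked with 0.5% BSA in HBSS for 30 min at 37°C. Biotinylated Siaα2-6LacNAc-PAA (0.625 μg/mL) was bound 1 h at RT. Inhibitor and precomplexed hCD22-Fc/goat anti-human IgG F(ab')2 were added and bound 30 min at 37°C. After HBSS washes: TMB, H2SO4 stop, OD450. Triplicates, mean ± SD.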

In test [5] the target is T3, Myelin-associated glycoprotein. In words: Inhibition of human MAG after 1 hr by competitive ELISA. Particulars: in the assay text read “after 30 min” for “after 1 hr”. The essentials:
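Neutravidin plates as for hCD22, with biotinylated Siaα2-3LacNAc-PAA (0.33 μM) bound 1 h at RT. MAG-Fc (~0.12 μg/ml) was pretreated with V. cholerae sialidase (0.4 mU/ml) 45 min, stopped with 1 mM EDTA, then complexed 45 min with goat anti-human IgG F(ab')2 (0.05 μg/mL) and HRP anti-goat F(ab')2 (0.0167 μg/mL). Complex was diluted 3:2, bound with inhibitor 30 min at 37°C, and read by TMB at OD450.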

In test [6] the target is B-cell receptor CD22 (Homo sapiens) (UniProt P20273). In words: Ratio of IC50 for 9-(4'-hydroxy-4-biphenyl)acetamido-9-deoxy-Neu5Gca2-6GalOMP to IC50 for compound at human CD22. The essentials:
as §1

One may read the IC50 as the concentration needed to halve the response being measured. A higher IC50 goes with a need for much substance. As to `O=C(Cc1ccc(-c2ccc(F)cc2)cc1)NC[C@@H](O)[C@@H](O)[C@@H]1O[C@@](OCc2ccccc2)(C(=O)O)C[C@H](O)[C@H]1NC(=O)CO`, on B-cell receptor CD22 [1], the IC50 came out at 5 µM. For the same compound, the Ratio IC50 in test [2] was 0.77.
As for `COc1ccc(O[C@@H]2O[C@H](CO[C@]3(C(=O)O)C[C@H](O)[C@@H](NC(=O)CO)[C@H]([C@H](O)[C@H](O)CNC(=O)Cc4ccc(-c5ccc(O)cc5)cc4)O3)[C@H](O)[C@H](O)[C@H]2O)cc1`, the IC50 in test [3] was 136 µM; at B-cell receptor CD22 [1] it was 3.84 µM. The Ratio IC50 in the test filed under Homo sapiens is 41.5.
As to `COc1ccc(O[C@@H]2O[C@H](CO[C@]3(C(=O)O)C[C@H](O)[C@@H](NC(=O)CO)[C@H]([C@H](O)[C@H](O)CNCc4ccc(-c5ccc(O)cc5)cc4)O3)[C@H](O)[C@H](O)[C@H]2O)cc1`, the Ratio IC50 is 11.4 in the test listed under Homo sapiens, 1 in test [2] and 1 in test [6]. The IC50 amounted to 6.43 µM at B-cell receptor CD22 [1], 0.53 µM at B-cell receptor CD22 [4] and 37.4 µM in test [5].
As to `O=C(CO)N[C@H]1[C@H]([C@H](O)[C@H](O)CNCc2ccc(-c3ccc(O)cc3)cc2)O[C@@](OCc2ccc(-c3ccccc3)cc2)(C(=O)O)C[C@@H]1O`, the IC50 in test [3] turned out to be 16.6 µM; at B-cell receptor CD22 [1], 23.3 µM; at B-cell receptor CD22 [4], 1.12 µM. The results for the Ratio IC50 (in the test filed under Homo sapiens; in test [2]; in test [6]) were 7.4, 0.3 and 0.5, respectively.
As for `O=C(Cc1ccc(-c2ccc(O)cc2)cc1)NC[C@@H](O)[C@@H](O)[C@@H]1O[C@@](OCc2ccc(-c3ccccc3)cc2)(C(=O)O)C[C@H](O)[C@H]1NC(=O)CO`, the values for the 50% inhibitory concentration (IC50) (in test [3]; at B-cell receptor CD22 [1]; at B-cell receptor CD22 [4]) were 164 µM, 0.19 µM and 0.07 µM, respectively. Besides, the Ratio IC50 in the test filed under Homo sapiens was 432; in test [2] it was 20.2; in test [6] it was 12.
For `O=C(Cc1ccc(-c2ccc(O)cc2)cc1)NC[C@@H](O)[C@@H](O)[C@@H]1O[C@@](OCc2ccccc2)(C(=O)O)C[C@H](O)[C@H]1NC(=O)CO`, the figures for the IC50 (in test [3]; at B-cell receptor CD22 [1]; at B-cell receptor CD22 [4]) were 171 µM, 0.1 µM and 0.13 µM, respectively. For the same compound, the Ratio IC50 came out at 712 in the test filed under Homo sapiens, 38.4 in test [2] and 7 in test [6].
Consider `O=C(CO)N[C@H]1[C@H]([C@H](O)[C@H](O)CNCc2ccc(-c3ccc(O)cc3)cc2)O[C@@](OCc2ccccc2)(C(=O)O)C[C@@H]1O`, for which the Ratio IC50 in the test filed under Homo sapiens came to 3.4; in test [2] it was 1.2; in test [6], 0.6. Moreover, the IC50 on B-cell receptor CD22 [1] was determined as 5.03 µM; on B-cell receptor CD22 [4], 0.82 µM; in test [5] it was 9.27 µM.
